According to ChEMBL document CHEMBL1139875, “Discovery of 4-aminobutyric acid derivatives possessing anticonvulsant and antinociceptive activities: a hybrid pharmacophore approach” (2007):
Active and inactive are the calls of the source. The rule behind the calls is not given here.

Assays:
[1] = system: Mus musculus; experiment: Anticonvulsant activity in Swiss Albino mouse at 100 mg/kg, ip after 4 hrs by scPIC test; type: functional, organism-based; design: dose 100 mg/kg
Procedure, shortened: (§1)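 Mice (Swiss, 20-25 g) given i.p. doses of 30, 100 and 300 mg/kg under ADD program protocols, three per group, examined at 0.5 and 4 h in MES, scPTZ, scSTY or scPIC seizure tests. Value is the minimum dose protecting half or more of the mice.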

[2] = system: Mus musculus; experiment: Anticonvulsant activity in Swiss Albino mouse at 300 mg/kg, ip after 4 hrs by scPIC test; type: functional, organism-based; design: dose 300 mg/kg; procedure, shortened: as §1

| SMILES | Activity [1] | Activity [2] |
| --- | --- | --- |
| CN(C)c1ccc(/C=N/NC(=O)NCCCC(=O)O)cc1 | Active |  |
| O=C(O)CCCNC(=O)N/N=C1\C(=O)Nc2ccccc21 |  | Active |
